Experiments:
Format in all cases: functional
Streptococcus pneumoniae [1] = assay: Antimicrobial activity against Streptococcus pneumoniae isolate 33 by agar dilution method
Summary of the method: (§1)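 Agar dilution MIC on Mueller-Hinton agar with 5% sheep blood, inocula 10^4 CFU/spot; amoxicillin-clavulanate combined 1:2; S. pneumoniae ATCC 49619 quality control each run.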

Streptococcus pneumoniae [2] = assay: Antimicrobial activity against Streptococcus pneumoniae isolate 1384 by agar dilution method; summary of the method: as §1
Streptococcus pneumoniae [3] = assay: Antimicrobial activity against Streptococcus pneumoniae 3 by time-kill analysis
Summary of the method: (§2)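 Time-kill in cation-adjusted Mueller-Hinton broth with 5% lysed horse blood; inocula 5 × 105 to 5 × 10^6 CFU/ml; drugs at MIC, 2× and 4× MIC; 35°C shaking water bath; viable counts at 0, 3, 6, 12, 24 h. Bactericidal = ≥3 log10 CFU/ml (99.9%) drop from original inoculum; 90%/99%/99.9% killing scored per strain.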

Streptococcus pneumoniae [4] = assay: Antimicrobial activity against Streptococcus pneumoniae isolate 2688 by agar dilution method; summary of the method: as §1
Streptococcus pneumoniae [5] = assay: Antimicrobial activity against Streptococcus pneumoniae 8 by time-kill analysis; summary of the method: as §2
Streptococcus pneumoniae [6] = assay: Antimicrobial activity against Streptococcus pneumoniae isolate 1424 by agar dilution method; summary of the method: as §1
Streptococcus pneumoniae [7] = assay: Antimicrobial activity against Streptococcus pneumoniae isolate 4747 by agar dilution method; summary of the method: as §1
Streptococcus pneumoniae [8] = assay: Antimicrobial activity against Streptococcus pneumoniae 12 by time-kill analysis; summary of the method: as §2
Streptococcus pneumoniae [9] = assay: Antimicrobial activity against Streptococcus pneumoniae isolate 2617 by agar dilution method; summary of the method: as §1
Streptococcus pneumoniae [10] = assay: Antimicrobial activity against Streptococcus pneumoniae isolate 1147 by agar dilution method; summary of the method: as §1
Streptococcus pneumoniae [11] = assay: Antimicrobial activity against Streptococcus pneumoniae isolate 3481 by agar dilution method; summary of the method: as §1
Streptococcus pneumoniae [12] = assay: Antimicrobial activity against Streptococcus pneumoniae 2 by time-kill analysis; summary of the method: as §2
Streptococcus pneumoniae [13] = assay: Antimicrobial activity against penicillin-resistant Streptococcus pneumoniae by agar dilution method; summary of the method: as §1
Streptococcus pneumoniae [14] = assay: Antimicrobial activity against Streptococcus pneumoniae 11 by time-kill analysis; summary of the method: as §2
Streptococcus pneumoniae [15] = assay: Antimicrobial activity against penicillin-intermediate Streptococcus pneumoniae by agar dilution method
Streptococcus pneumoniae [16] = assay: Antimicrobial activity against Streptococcus pneumoniae 9 by time-kill analysis
Summary of the method: (§3)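 Time-kill in cation-adjusted Mueller-Hinton broth with 5% lysed horse blood; inocula 5 × 105 to 5 × 10^6 CFU/ml; drugs at MIC, 2× and 4× MIC; 35°C shaking water bath; viable counts at 0, 3, 6, 12 and 24 h. Bactericidal if ≥3 log10 CFU/ml (99.9%) reduction from original inoculum; 90% and 99% killing also scored.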

Streptococcus pneumoniae [17] = assay: Antimicrobial activity against Streptococcus pneumoniae isolate 1397 by agar dilution method; summary of the method: as §1
Streptococcus pneumoniae [18] = assay: Antimicrobial activity against Streptococcus pneumoniae isolate 2880 by agar dilution method; summary of the method: as §1
Streptococcus pneumoniae [19] = assay: Antimicrobial activity against Streptococcus pneumoniae isolate 1564 by agar dilution method
Streptococcus pneumoniae [20] = assay: Antimicrobial activity against Streptococcus pneumoniae 7 by time-kill analysis; summary of the method: as §2
Streptococcus pneumoniae [21] = assay: Antimicrobial activity against Streptococcus pneumoniae isolate 3458 by agar dilution method
Streptococcus pneumoniae [22] = assay: Antimicrobial activity against Streptococcus pneumoniae isolate 3455 by agar dilution method
Streptococcus pneumoniae [23] = assay: Antimicrobial activity against Streptococcus pneumoniae isolate 1055 by agar dilution method
Streptococcus pneumoniae [24] = assay: Antimicrobial activity against penicillin-susceptible Streptococcus pneumoniae by agar dilution method
Streptococcus pneumoniae [25] = assay: Antimicrobial activity against Streptococcus pneumoniae 19A by agar dilution method; summary of the method: as §1
Streptococcus pneumoniae [26] = assay: Antimicrobial activity against Streptococcus pneumoniae isolate 1394 by agar dilution method
Streptococcus pneumoniae [27] = assay: Antimicrobial activity against Streptococcus pneumoniae isolate 1146 by agar dilution method; summary of the method: as §1
Streptococcus pneumoniae [28] = assay: Antimicrobial activity against Streptococcus pneumoniae isolate 3346 by agar dilution method
Streptococcus pneumoniae [29] = assay: Antimicrobial activity against Streptococcus pneumoniae isolate 37 by agar dilution method; summary of the method: as §1
Streptococcus pneumoniae [30] = assay: Antimicrobial activity against Streptococcus pneumoniae isolate 24 by agar dilution method
Streptococcus pneumoniae [31] = assay: Antimicrobial activity against Streptococcus pneumoniae 6 by time-kill analysis; summary of the method: as §2
Streptococcus pneumoniae [32] = assay: Antimicrobial activity against Streptococcus pneumoniae isolate 4755 by agar dilution method; summary of the method: as §1
Streptococcus pneumoniae [33] = assay: Antimicrobial activity against Streptococcus pneumoniae isolate 3681 by agar dilution method; summary of the method: as §1
Streptococcus pneumoniae [34] = assay: Antimicrobial activity against Streptococcus pneumoniae isolate 3587 by agar dilution method
Streptococcus pneumoniae [35] = assay: Antimicrobial activity against Streptococcus pneumoniae isolate 3263 by agar dilution method
Streptococcus pneumoniae [36] = assay: Antimicrobial activity against Streptococcus pneumoniae 10 by time-kill analysis; summary of the method: as §2
Streptococcus pneumoniae [37] = assay: Antimicrobial activity against Streptococcus pneumoniae isolate 3374 by agar dilution method; summary of the method: as §1
Streptococcus pneumoniae [38] = assay: Antimicrobial activity against Streptococcus pneumoniae isolate 3791 by agar dilution method; summary of the method: as §1
Streptococcus pneumoniae [39] = assay: Antimicrobial activity against Streptococcus pneumoniae 5 by time-kill analysis; summary of the method: as §3
Streptococcus pneumoniae [40] = assay: Antimicrobial activity against Streptococcus pneumoniae 4 by time-kill analysis; summary of the method: as §2
Streptococcus pneumoniae [41] = assay: Antimicrobial activity against Streptococcus pneumoniae isolate 2874 by agar dilution method; summary of the method: as §1
Streptococcus pneumoniae [42] = assay: Antimicrobial activity against Streptococcus pneumoniae isolate 3275 by agar dilution method; summary of the method: as §1
Streptococcus pneumoniae [43] = assay: Antimicrobial activity against Streptococcus pneumoniae isolate 2686 by agar dilution method; summary of the method: as §1
Streptococcus pneumoniae [44] = assay: Antimicrobial activity against Streptococcus pneumoniae 1 by time-kill analysis; summary of the method: as §3
Streptococcus pneumoniae [45] = assay: Antimicrobial activity against Streptococcus pneumoniae isolate 3412 by agar dilution method; summary of the method: as §1
Streptococcus pneumoniae [46] = assay: Antimicrobial activity against Streptococcus pneumoniae isolate 3260 by agar dilution method
Streptococcus pneumoniae [47] = assay: Antimicrobial activity against Streptococcus pneumoniae isolate 3282 by agar dilution method

CO/N=C(\C(=O)N[C@@H]1C(=O)N2C(C(=O)O)=C(CSc3nc(=O)c(O)nn3C)CS[C@H]12)c1csc(N)n1 [CEFTRIAXONE]
> 8 µg/mL: MIC (Streptococcus pneumoniae [19])
0.016 µg/mL: MIC (Streptococcus pneumoniae [12])
2 µg/mL: MIC (Streptococcus pneumoniae [2]) | MIC (Streptococcus pneumoniae [5]) | MIC (Streptococcus pneumoniae [7]) | MIC (Streptococcus pneumoniae [10]) | MIC (Streptococcus pneumoniae [11]) | MIC90 (Streptococcus pneumoniae [13]) | MIC (Streptococcus pneumoniae [20]) | MIC50 (Streptococcus pneumoniae [25]) | MIC90 (Streptococcus pneumoniae [25]) | MIC (Streptococcus pneumoniae [27]) | MIC (Streptococcus pneumoniae [29]) | MIC (Streptococcus pneumoniae [30]) | MIC (Streptococcus pneumoniae [32]) | MIC (Streptococcus pneumoniae [41]) | MIC (Streptococcus pneumoniae [43]) | MIC (Streptococcus pneumoniae [45])
0.5 µg/mL: MIC (Streptococcus pneumoniae [18]) | MIC (Streptococcus pneumoniae [46]) | MIC (Streptococcus pneumoniae [47])
0.25 µg/mL: MIC (Streptococcus pneumoniae [3]) | MIC (Streptococcus pneumoniae [42])
0.12 µg/mL: MIC (Streptococcus pneumoniae [16]) | MIC (Streptococcus pneumoniae [31]) | MIC (Streptococcus pneumoniae [36])
0.03 µg/mL: MIC50 (Streptococcus pneumoniae [24]) | MIC (Streptococcus pneumoniae [44])
4 µg/mL: MIC (Streptococcus pneumoniae [4]) | MIC (Streptococcus pneumoniae [6]) | MIC (Streptococcus pneumoniae [14]) | MIC (Streptococcus pneumoniae [17]) | MIC (Streptococcus pneumoniae [26]) | MIC (Streptococcus pneumoniae [39]) | MIC (Streptococcus pneumoniae [40])
1 µg/mL: MIC (Streptococcus pneumoniae [1]) | MIC (Streptococcus pneumoniae [8]) | MIC (Streptococcus pneumoniae [9]) | MIC50 (Streptococcus pneumoniae [13]) | MIC90 (Streptococcus pneumoniae [15]) | MIC (Streptococcus pneumoniae [21]) | MIC (Streptococcus pneumoniae [22]) | MIC (Streptococcus pneumoniae [23]) | MIC (Streptococcus pneumoniae [28]) | MIC (Streptococcus pneumoniae [33]) | MIC (Streptococcus pneumoniae [34]) | MIC (Streptococcus pneumoniae [35]) | MIC (Streptococcus pneumoniae [37]) | MIC (Streptococcus pneumoniae [38])
0.125 µg/mL: MIC50 (Streptococcus pneumoniae [15])
0.06 µg/mL: MIC90 (Streptococcus pneumoniae [24])
